Screening data from PubChem.
In the library only some 2.1% were active in any assay of this set; here they are far more common.
TLR9-MyD88 inh = inhibitors of TLR9-MyD88 association in cells, primary screen, cell-based, CHO, BLA complementation, fluorescence; CCF4 FRET ratio; 340,000 tested, 0.21% active; inhibition, % at 4.98 µM;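 active = inhibition above the mean over all tested compounds plus 3 SD, cut at about 21% in these data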;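 also: 0% = DMSO only wells and 100% = clavulanate BLA inhibitor control wells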
MC4R barr agon = MC4R agonists recruiting beta-arrestin, primary screen, cell-based, luminescence, agonist arm of biased-ligand search | Melanocortin receptor 4 (Homo sapiens), P32245 | U2OS MC4R beta-arrestin complementation; percent of melanotan II response, DMSO zero | activation, % at 8.9 µM | 360,000 tested, 0.98% active | AID 540308, 2011;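 active = activation above a per-plate cutoff, the mean activation of sample wells on that plate plus 3 SD, cut at about 8% in these data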
MC4R antagonist = MC4R antagonists of cAMP signaling, primary screen, cell-based, TR-FRET, antagonist arm of biased-ligand search; MC4R-expressing cells, MTII-stimulated cAMP, LANCE TR-FRET; inhibition, % at 6.5 µM; 360,000 tested, 0.48% active; AID 540295, 2011;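 active = inhibition above its plate's cutoff, the mean of tested wells on that plate plus 3 SD, cut at about 29% in these data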;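 also: 0% = Melanotan II alone and 100% = Melanotan II plus saturating MCL0020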
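Assay system: U2OS cells stably expressing human melanocortin 4 receptor (MC4R) / Dosing: 6.5 µM / Timing: compound 30 min, challenge 1 h, detection 1 h / Measured by: Eu-cAMP/anti-cAMP TR-FRET, emission 671 nm / Replicates: singlicate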
TLR4-MyD88 BLA = inhibitors of TLR4-MyD88 association in cells, primary screen, cell-based, HeLa CL3-4, BLA complementation, FRET ratio | Toll-like receptor 4 (Homo sapiens) + Myeloid differentiation primary response protein … | HeLa CL3-4 TLR4/MyD88 BLA complementation | inhibition, % at 8.4 µM | 200,000 tested, 0.18% active | AID 861, 2007; in the data active = inhibition above about 25%;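 also: 0% = vehicle and 100% = reference inhibitor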
NOD2 RIPK2 PPI = NOD2-RIPK2 binding disruptors in cells, primary screen, fluorescence, CHO cells, BLA complementation; Receptor-interacting serine/threonine-protein kinase 2 (Homo sapiens), O43353; 360,000 tested, 0.38% active; inhibition, % at 4.98 µM; CCF4 ratio; AID 624267, 2012; in the data active = inhibition above about 21%;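 also: 0% = vehicle only and 100% = reference blocker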
beta cell repl = inducers of MIN6 beta-cell proliferation, primary screen, ATP luminescence, uHTS; MIN6 cells proliferation, ATPlite luminescence, 48 h; cells starved in 0.2% serum; 100% = growth in 10% serum; 330,000 tested, 0.29% active; AID 2380, 2010; proliferation, % at 10 µM;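 active = compounds whose signal lies at least 3.5 SD above the mean of all wells on their plate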;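 also: 0% = DMSO-treated cells in low-serum medium and 100% = 10% serum control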
MC4R barr conf = MC4R beta-arrestin agonists, retest, confirmation, cell-based, luminescence, U2OS | shares compounds with MC4R barr agon | U2OS MC4R beta-arrestin recruitment; scaled DMSO 0%, Melanotan II 100% | activation, % at 8.9 µM | 2,400 tested, 31% active | AID 602192, 2012;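 active = mean activation across replicates above the hit cutoff set in the earlier primary screen, cut at about 8% in these data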
MOR DOR agonist = agonists of MOR-DOR heterodimerization, counter-screen for MC4R biased agonist project, cell-based, luminescence; shares compounds with MC4R barr agon; U2OS PathHunter beta-arrestin, beta-gal luminescence; percent of deltorphin B response, DMSO zero; activation, % at 9.2 µM; 2,400 tested, 5.8% active; AID 602194, 2012;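 active = mean activation across replicates exceeds the hit threshold derived in the earlier primary screen, cut at about 18% in these data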;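 also: 100% = deltorphin B at 0.9 µM final and 0% = DMSO alone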
The depositor's hits bear a star; . = no result given; ! = not confirmed by another sample.

SMILES	TLR9-MyD88 inh	MC4R barr agon	MC4R antagonist	TLR4-MyD88 BLA	NOD2 RIPK2 PPI	beta cell repl	MC4R barr conf	MOR DOR agonist
CCCCC(=O)N/N=C/c1ccc(-c2ccc([N+](=O)[O-])cc2)o1	17	-2	-8	20	9	1	.	.
Cc1cccc(N(C(=O)C(F)(F)F)C(C(=O)NC2CCCCC2)c2cccs2)c1 (configuration not stated)	-6	20*	14	1	1	-2	7	10
CCOC(=O)c1nn(-c2cccc(OC)c2)c2nc(CC)c(C#N)c(=O)n12	2	11*	7	-3	-4	-1	5	5
Cc1cc(NC(=O)Cc2csc(-c3ccccc3)n2)ccc1Br	0	15*	15	3	-13	.	3	7
COc1cccc(CN2C(=O)c3ccccc3S2(=O)=O)c1	10	0	7	.	-8	0	.	.
O=C(CC1SC(N2CCOCC2)=NC1=O)Nc1ccccc1Cl (configuration not stated)	1	0	0	.	-10	-2	.	.
O=C(COc1ccc2ccc(=O)oc2c1)Nc1ccc(N2CCCCC2)cc1	-5	16*	5	.	2	-3	9.1*	9
COC(=O)c1sccc1NC(=O)COc1ccc(Cl)cc1Cl	4	3	0	-3	-1	0	.	.
COc1ccc(NC(=S)N/N=C/c2cccn2Cc2ccc(F)cc2)cc1	-10	10*	13	7	0	-3	-1	5
CC1(C)Oc2ccc(/C=C/C(=O)N3CCOCC3)c(O)c2C(N2CCOCC2)C1O (configuration not stated)	.	.	.	9	.	-2	.	.
CCn1c(SCC(=O)N=Nc2c(O)[nH]c3ccccc23)nnc1-c1ccc(C(C)(C)C)cc1	.	.	.	8	.	0	.	.
CCOC(=O)[C@@H]1[C@H]2COc3ccc(Br)cc3[C@@H]2N2C(=O)N(c3ccc(C(F)(F)F)cc3)C(=O)[C@@]12C	-5	-1	6	.	0	-6	.	.
CCOc1ccccc1NC(=O)/C(C#N)=C/c1c(C)nn(-c2ccc(F)cc2)c1Cl	7	2	-3	-1	-4	-5	.	.
O=C(NCc1ccccc1)N1CCN(c2ccc(Cl)c(Cl)c2)CC1	6	22*	2	-7	-7	-2	1	5
C[C@@H]1CCCCCCCCC(=O)OCCN(C(=O)OC(C)(C)C)[C@H](C)CCCCCCCCC(=O)OCCN(C(=O)OC(C)(C)C)[C@H](C)CCCCCCCCC(=O)OCCN(C(=O)OC(C)(C)C)[C@H](C)CCCCCCCCC(=O)OCCN1C(=O)OC(C)(C)C	8	-1	5	.	-12	-1	.	.
COCCNc1nnc(SC(C)C(=O)Nc2ccc(-c3nc4ccc(C)cc4s3)cc2)s1 (configuration not stated)	-4	15*	12	-7	-2	-3	7	5
Cc1ccc(C(C)C)c(OCc2nnc(SCC(=O)Nc3ncc(C)s3)n2C)c1	-20	13*	-2	10	-3	-2	6	7
CCOC(=O)c1sc2nc(CSc3ccccc3Cl)[nH]c(=O)c2c1C	2	10*	-6	4	-6	-3	3	2
CCCCn1c(N)c(N(CCOC)C(=O)c2sc3cc(F)ccc3c2Cl)c(=O)[nH]c1=O	-1	-2	9	.	3	0	.	.
COc1ccccc1-c1cc(NC(C)=O)c2ncc(-c3cccc(C(C)=O)c3)n2c1	.	11*	-17	.	-3	.	18*	4
Cc1cc(C)cc(N(CC(=O)NC2CCC(C)CC2)S(=O)(=O)c2c(C)[nH]c(=O)[nH]c2=O)c1 (configuration not stated)	-7	-1	0	.	1	-2	.	.
